# Bioassay records as filed in PubChem BioAssay.
# KLK7 zymogen act – proKLK7 (human) activation, primary screen; P49862; purified proKLK7, EDANS-DABCYL substrate fluorescence; 100% is mature enzyme control, 0% vehicle; activation, % at 7 µM; 0.9% of 370,000 active; AID 652039;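 active = activation above the mean of all tested compounds plus 3 SD, computed per campaign excluding outliers beyond control limits, cut at about 13% in these data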
# Target sequence (P49862 whole entry, looked up): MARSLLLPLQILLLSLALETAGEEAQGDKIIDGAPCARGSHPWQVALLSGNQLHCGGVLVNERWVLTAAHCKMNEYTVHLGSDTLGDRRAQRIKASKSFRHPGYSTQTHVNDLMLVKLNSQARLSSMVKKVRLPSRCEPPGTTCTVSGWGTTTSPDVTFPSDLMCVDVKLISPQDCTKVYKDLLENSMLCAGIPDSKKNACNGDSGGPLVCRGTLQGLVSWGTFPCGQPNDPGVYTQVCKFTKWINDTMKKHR
# JMJD2C inh – blocks human GASC-1 demethylase activity. Q9H3R0. GST-JMJD2C(1-420) H3K9me3 demethylation, DELFIA europium. inhibition, % at 2.35 µM. 0.069% of 330,000 active. AID 2099;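 active = more than half of a compound's replicate wells show inhibition beyond 50%, single wells judged on their own value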;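 also: signal counts dimethyl H3K9 product captured on neutravidin plate; 0% = median of DMSO wells and 100% = 0.3 times that DMSO median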
# Target sequence (Q9H3R0 1-420 limits assumed): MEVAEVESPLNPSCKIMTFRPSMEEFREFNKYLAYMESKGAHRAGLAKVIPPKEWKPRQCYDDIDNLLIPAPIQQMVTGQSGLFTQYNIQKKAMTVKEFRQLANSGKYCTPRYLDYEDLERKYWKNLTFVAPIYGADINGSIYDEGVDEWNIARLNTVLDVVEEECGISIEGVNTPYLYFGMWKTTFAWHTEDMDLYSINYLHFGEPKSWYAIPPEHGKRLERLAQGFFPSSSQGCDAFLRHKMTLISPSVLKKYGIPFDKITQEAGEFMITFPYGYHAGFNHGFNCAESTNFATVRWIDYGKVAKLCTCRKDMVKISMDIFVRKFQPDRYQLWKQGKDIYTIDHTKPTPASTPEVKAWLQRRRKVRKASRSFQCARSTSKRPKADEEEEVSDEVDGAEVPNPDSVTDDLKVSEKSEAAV
# ADAM10 inh – inhibits human ADAM10; O14672; recombinant ADAM10, EDANS/DABCYL FRET peptide cleavage, 3 h; inhibition, % at 7 µM; 0.62% of 370,000 active; AID 720582;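 active = inhibition above a per-campaign cutoff equal to the mean of compounds falling between control-based bounds plus 3 SD, cut at about 20% in these data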;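 also: 0% = DMSO wells while the 100% control is not disclosed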
# NR2E3 ag-1 – activates human photoreceptor nuclear receptor NR2E3; Q9Y5X4; GST-NR2E3/biotin-RetCOR TR-FRET, 1536-well; inhibition of corepressor binding, % at 4.78 µM; 0.12% of 320,000 active;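 active = percent inhibition above the cutoff of mean plus 3 SD of all tested compounds, set per screening campaign, cut at about 20% in these data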;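 also: 0% = DMSO wells and 100% = biotin wells as full block of FRET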
#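 Assay system: NR2E3–RetCOR corepressor complex. Quantity: 1.35 nM GST-NR2E3. Buffer or medium: pH 7.5 Tris-based buffer. Reagent: biotinylated RetCOR corepressor at 7 nM final. Schedule: 5 h at 4 °C. Detection: TR-FRET, emission read at 617 and 671 nm. Replicates: one well per compound, singlicate testing.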
# NR2E3 ag-2 – agonists of human NR2E3 nuclear receptor; inhibition of corepressor binding, % at 3.98 µM; CHO-S Gal4-NCOR/VP16-NR2E3 two-hybrid, luciferase; AID 602229; 0.35% of 360,000 active; Q9Y5X4;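 active = inhibition above the mean of all tested compounds plus 3 SD, cut at about 70% in these data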;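 also: 0% = DMSO with NR2E3 transfected cells and 100% = cells lacking NR2E3 construct; higher means lower luciferase signal from less NR2E3 corepressor binding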
# ADAM17 inh – ADAM17 inhibition, QFRET primary screen; P78536; recombinant ADAM17, EDANS/DABCYL FRET peptide cleavage; inhibition, % at 6.95 µM; 0.83% of 370,000 active; AID 720648;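 active = inhibition above the mean of compounds lying between control limits plus 3 SD, set per campaign, cut at about 8.5% in these data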;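 also: 0% = DMSO-only wells as the low control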
# ADAM10 ctr – inhibits human ADAM10 in ADAM17 exosite counter-screen; inhibition, % at 6.95 µM; shares compounds with ADAM17 inh; 47% of 2,900 active; AID 743256; recombinant ADAM10, EDANS/DABCYL FRET peptide cleavage, 3 h;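 active = mean inhibition over the triplicate runs exceeds the activity threshold set in the earlier primary screen, cut at about 20% in these data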;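 also: 0% = DMSO wells and 100% = marimastat wells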
# ADAM17 confirm – confirmation of inhibitors of human ADAM17. shares compounds with ADAM17 inh. recombinant ADAM17, EDANS/DABCYL QFRET peptide cleavage. inhibition, % at 6.95 µM. 65% of 2,900 active. AID 743257;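 active = mean inhibition across replicates above the hit cutoff set in the primary screen, cut at about 8.5% in these data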;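 also: 0% = DMSO wells and 100% = marimastat wells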
# Starred values were filed as active, the others as inactive; . = no result given; ! = a repeat was not active. In the library only some 2.5% were active in any assay of this set; here they are far more common.
SMILES,KLK7 zymogen act,JMJD2C inh,ADAM10 inh,NR2E3 ag-1,NR2E3 ag-2,ADAM17 inh,ADAM10 ctr,ADAM17 confirm
COC(=O)c1ccc(COc2ccccc2/C=N/NC(=O)c2cccnc2)cc1,-12.6,7.1,4.6,2.5,-19.9,8.7*,16.3,7.0
COC(=O)c1ccc(C(=O)NC2CCSc3ccccc32)cc1 (stereo not drawn),0.4,7.7,-4.6,1.4,-33.7,0.4,.,.
Cn1cc(C(=O)c2ccc(Cl)cc2Cl)cc1C(=O)N/N=C(\N)COc1ccc(F)cc1,-0.7,-12.8,4.5,6.1,10.3,1.9,.,.
COc1ccc(C)cc1N(C(=O)c1ccccc1)c1nc2ccccc2s1,-1.5,-18.9,9.5,-1.9,5.9,9.9*,25.6*,17.7*
Cc1cc(N/N=C/c2ccccc2Cl)nc(NCc2ccccc2)n1,0.6,-5.3,19.4,-0.5,-56.7,10.7*,0.7,6.2
Cc1ccc2oc(NC3=NC4(CCCC4)C4=C(CCCC4=O)N3)nc2c1,0.0,.,-20.1,.,-41.5,-6.8,.,.
CC(C)Oc1ccc(C(=O)Nc2ccc(Cl)c(S(=O)(=O)Nc3ccc(Cl)cc3)c2)cc1,0.0,-12.8,17.8,0.5,-19.6,10.0*,26.2*,16.1*
COCCNC(=O)CCN1N=C(c2ccccc2)CCC1=O,0.4,-4.4,2.0,-0.5,-20.4,-0.3,.,.
Cn1nc(-c2ccccc2)c(CSc2ccccc2)c1Cl,0.1,3.2,7.4,-0.6,8.4,9.3*,12.7,9.3*
CCOC(=O)c1ccc(NC(=O)Nc2ccc(OC)c(OC)c2)cc1,-0.5,38.5,2.5,3.7,18.9,1.8,.,.
C/C(=N\OCC(=O)Nc1ccccc1C(C)(C)C)c1ccc2c(c1)OCCO2,-0.6,-0.9,8.8,0.1,5.4,3.4,.,.
CN(Cc1ccccc1)C(=O)c1cccc(NC(=O)Cc2ccc(NC(=O)C3CCCN(C(=O)c4ccccc4)C3)cc2)c1 (stereo not drawn),0.9,.,9.6,.,-26.3,10.7*,-7.1,-2.5
COc1ccc(Cl)cc1NC(=O)CN(C)C(=O)CSc1ccc2c(c1)OCCO2,0.0,1.0,5.1,0.2,11.2,8.9*,25.0*,15.1*
Cc1ccc(Nc2ncnc3sc(C)c(C)c23)cc1C,0.1,-4.4,6.7,-1.7,-59.9,9.1*,2.9,6.2
O=C1c2ccccc2C(Nc2cccnc2)N1Cc1ccccc1Cl (stereo not drawn),0.7,-3.9,-4.3,3.4,-8.0,-3.8,.,.
CN(Cc1ccccc1)C(=O)C(=O)c1c[nH]c2ccccc12,-0.1,.,-5.2,.,8.9,-0.2,.,.
O=C(O)CSC1CC(=O)N(c2ccc(Cl)c(Cl)c2)C1=O (stereo not drawn),-0.3,2.0,4.4,-2.4,-22.1,0.5,.,.
O=C(Nc1cccc(O)c1)c1ccc(S(=O)(=O)N2CCCCCC2)cc1,-0.3,-0.3,9.7,.,-23.9,10.2*,11.5,7.5
COc1ccc(NCC(=O)Nc2ccc(Br)cc2F)c(OC)c1,0.5,1.1,5.2,-2.8,-27.6,10.3*,26.9*,9.3*
O=C(CCC(=O)N1CCN(c2ccc(F)cc2)CC1)c1ccc(Cl)cc1,0.1,-16.5,8.0,1.8,22.4,-2.7,.,.
COc1ccccc1-c1csc2ncnc(Sc3nnnn3C)c12,-0.5,1.2,-6.3,2.4,-8.8,-4.3,.,.
CC(C)(C)c1ccc(-c2nnc(SCC(=O)Nc3ccccc3-c3ccccc3)n2Cc2ccco2)cc1,0.4,.,17.0,.,.,11.4*,20.4*,17.1*
C=C(CN(C)C)C(=O)c1cc(C)ccc1C,0.1,.,-14.3,.,37.6,-3.5,.,.
O=c1c(Cl)c(O)ccn1C1OC(CO)C(O)C1O (stereo not drawn),-0.3,.,-11.6,.,-2.3,-1.7,.,.
CCOC(=O)c1sc(NC(=O)Nc2ccccc2)cc1C,0.0,2.4,9.0,2.7,-142.0,9.2*,-10.4,1.9
SMILES,KLK7 zymogen act,JMJD2C inh,ADAM10 inh,NR2E3 ag-1,NR2E3 ag-2,ADAM17 inh,ADAM10 ctr,ADAM17 confirm
CC(=O)Nc1ccc(S(=O)(=O)N(C)c2ccc(OCCOc3cccc(C)c3)cc2)cc1,0.3,0.3,-2.5,.,18.8,8.7*,26.1*,13.7*
Cc1nc(C(C)NC(=O)CCc2nnc(CCCc3ccccc3)o2)c(C)s1 (stereo not drawn),-0.1,31.4,1.6,2.5,-56.2,-4.4,.,.
CCCCCC(=O)N/N=C(\C)c1ccccn1,-0.8,0.7,-5.6,3.8,-16.5,-4.2,.,.
CCc1cc(-c2nnn(CCC3COCCO3)c2CC)ccc1-c1cn(CCc2c[nH]c3ccccc23)nn1 (stereo not drawn),1.1,.,-0.7,.,15.8,8.6*,15.3,9.4*
CCCNc1ncnc2onc(C)c12,0.3,3.1,5.4,0.4,5.6,9.8*,10.7,8.6
CC1CCN(S(=O)(=O)c2ccc3c(c2)N(CC(=O)NCCCN2C(C)CCCC2C)C(=O)CO3)CC1 (stereo not drawn),0.2,10.3,2.5,1.8,-3.7,13.5*,0.1,7.9
CO[C@H]([C@H](C)/C=C/N(C)C=O)[C@@H](C)C(=O)CC[C@H](C)[C@H](O)[C@H](C)[C@H]1OC(=O)/C=C/C(C)=C/C[C@H](O)C[C@@H]2C=CC[C@@H](C[C@H](OC)C(C)(O)[C@@H](OC)C[C@@H](OC)[C@@H]1C)O2 (stereo partly drawn),.,.,6.5,.,.,-2.0,.,.
COc1ccc(C2OC(CCc3ccccc3)CC3=C2C(=O)OC(C)(C)O3)cc1 (stereo not drawn),0.8,.,5.6,.,6.1,8.7*,7.8,5.8
COC(=O)[C@H](C(C)C)N(Cc1cn(CC2CCCCC2)nn1)S(=O)(=O)c1ccc(F)cc1Br,-0.1,.,4.5,.,.,4.4,.,.
CCCCN(C(=O)C(C)Oc1cccc(Cl)c1)c1c(N)n(CCC)c(=O)[nH]c1=O (stereo not drawn),0.2,6.3,-0.4,1.4,5.0,-2.6,.,.
CC1=CC2=NC(=O)/C(=C\c3cccn3CCOc3cccc(C)c3)C(=N)N2O1,0.4,-2.2,8.9,0.7,-23.7,8.7*,5.7,7.3
CC(OC(=O)c1cc(=O)c2cc(Cl)ccc2o1)C(=O)N1CCCC1 (stereo not drawn),1.3,.,-20.1,.,1.1,2.5,.,.
CC(Cc1ccccc1)NC(=S)CN1CCCC1=S (stereo not drawn),-0.2,-9.9,3.7,2.6,-0.5,-4.6,.,.
CCN(CC)c1nc(C)nc2c1nnn2Cc1ccccc1,-0.1,.,-2.4,.,.,-1.5,.,.
COc1ccc(CCN(Cc2cccs2)S(=O)(=O)c2ccccc2)cc1OC,0.6,.,10.4,.,.,7.3,.,.
